From PubChem BioAssay
Sampled rows, rich in hits. Any-hit rate of the full collection: about 1.9%.
bCat nuc transl: modulators of beta-catenin nuclear translocation | HeLa beta-catenin nuclear translocation, immunofluorescence imaging | nuclear translocation activity, % at 5 µM | 190,000 tested, 0.3% active | AID 1665;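 active = nuclear translocation activity above 50% at 5 µM, with a well cell count of 50 or more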;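 note: per-cell ratio of nuclear to cytoplasmic median beta-catenin stain intensity; plate controls were DMSO negative control for no effect and GSK-3 inhibitor IX positive control for full effect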
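Test system: human HeLa cells, endogenous beta-catenin. Times: 24 h compound exposure, 37°C. Measured by: beta-catenin immunofluorescence imaging with DAPI.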
ROMK primary: modulates human ROMK potassium channel activity; B-score at 10 µM; AID 1918; Tet-inducible ROMK, thallium flux fluorescence; actives lie on both sides; P48048; 130,000 tested, 2% active;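 active = signal ratio slope over the read window, or its plate-corrected B-score, at least 3 SD from the plate mean, either direction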;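 note: B-score of the F/F0 ratio slope over 7 to 12 s after thallium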
Target sequence (P48048 whole entry, looked up): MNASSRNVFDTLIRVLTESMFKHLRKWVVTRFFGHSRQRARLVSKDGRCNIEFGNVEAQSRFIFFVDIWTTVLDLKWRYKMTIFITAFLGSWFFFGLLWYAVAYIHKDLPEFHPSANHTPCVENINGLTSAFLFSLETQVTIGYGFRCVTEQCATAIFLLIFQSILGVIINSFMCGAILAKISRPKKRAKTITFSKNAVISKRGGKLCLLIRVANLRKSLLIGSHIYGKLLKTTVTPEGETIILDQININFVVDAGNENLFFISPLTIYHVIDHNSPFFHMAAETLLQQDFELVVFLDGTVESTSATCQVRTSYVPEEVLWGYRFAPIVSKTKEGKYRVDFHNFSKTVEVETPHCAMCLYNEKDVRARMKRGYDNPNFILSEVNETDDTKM
MT stabilize HCS: microtubule stabilizers in HeLa cells; AID 2205; HeLa tubulin immunostaining HCS, 24 h; share of cells brighter than vehicle mean+2SD; % tubulin-high responders, % at 10 µM; 200,000 tested, 0.83% active;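 active = plate Z-score above 3 for both tubulin-high and condensed-nucleus cell shares, with cell loss under 80%, at 10 µM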;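 note: anti alpha tubulin signal scored within the nucleus-defined area of each cell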
An asterisk follows results filed as active.

COc1cc2c(cc1OC)C(c1ccc3c(c1)OCO3)C1=C(CC(C)(C)CC1=O)N2 (centres undefined) was read as bCat nuc transl 0, ROMK primary -0.74 and MT stabilize HCS 2.
Screening O=C(CSc1ncnc2ccccc12)NCC(=O)c1ccccc1 returned bCat nuc transl 0 and MT stabilize HCS 3.
Screening COc1ccc(Cn2c3ccc(OC)cc3c3nc4ccccc4nc32)cc1 returned bCat nuc transl -1 and MT stabilize HCS 8.
For O=C(c1ccccc1SCc1ccc(F)cc1)N1CCOCC1 the results were bCat nuc transl 1, ROMK primary 0.22 and MT stabilize HCS 2.
COc1ccc(/C=N/NC(=O)c2cccc([N+](=O)[O-])c2)cc1OC(=O)c1ccc(C)cc1 was read as bCat nuc transl 0, ROMK primary 0.077 and MT stabilize HCS 34.
`Fc1ccc(Br)cc1C1C=C(c2cccnc2)Nc2ncnn21` (centres undefined) gave MT stabilize HCS 18*.
Cc1cc(=O)n2ccccc2c1C#N was read as ROMK primary -0.67 and MT stabilize HCS 1.
For O=C(CSc1nnc(-c2ccccc2)c(-c2ccccc2)n1)NCc1ccco1 the results were bCat nuc transl -2, ROMK primary -1.2 and MT stabilize HCS 43*.
For COc1ccc(S(=O)(=O)NCc2ccco2)cc1N(C)S(=O)(=O)c1ccccc1 the results were bCat nuc transl 1 and MT stabilize HCS 6.
COc1ccc(C2=CC(=O)OC(C)(c3ccccc3)O2)cc1 (centres undefined) was read as bCat nuc transl 51*, ROMK primary 0.63 and MT stabilize HCS 9.8*.
O=C(/C=C/c1cccs1)c1ccc(Br)cc1 was read as bCat nuc transl -3 and MT stabilize HCS 4.
O=C(NC1CC(=O)c2sccc21)c1ccc(Cl)cc1Cl (centres undefined) was read as bCat nuc transl 3, ROMK primary -0.48 and MT stabilize HCS 2.
For COc1ccc(S(=O)(=O)Nc2cc3c4c(oc3c3ccccc23)CC(C)(C)CC4=O)cc1 the results were bCat nuc transl 1 and MT stabilize HCS 20*.
For Cc1cc(C)cc(N(CCC(=O)Nc2nnc(C3CC3)s2)S(=O)(=O)c2ccc(Cl)cc2)c1 the results were bCat nuc transl -2, ROMK primary 0.07 and MT stabilize HCS 19*.
For Cc1cccc(-n2ccnc2CN2CCN(C(C)C)C(CCO)C2)c1 (centres undefined) the results were bCat nuc transl 1.
`COc1ccc2c(c1)C(C)=CC(C)(C)N2S(=O)(=O)c1ccc(C)cc1` gave bCat nuc transl 63*, ROMK primary 0.16 and MT stabilize HCS 9.
For COC(=O)c1c(-c2cccc3ccccc23)csc1NC(=O)Cc1ccc(OC)c(OC)c1 the results were ROMK primary -0.65 and MT stabilize HCS 52*.
For Cc1cc(Oc2ccc(=O)n(C)n2)nc(SCc2ccccc2)n1 the results were bCat nuc transl -2, ROMK primary 0.16 and MT stabilize HCS 2.
Cc1noc(C)c1COc1cccc(C(=O)OCC(=O)N2CC(=O)Nc3ccccc32)c1 was read as bCat nuc transl 0 and MT stabilize HCS 39*.
Screening O=C(CSc1nc(-c2ccccc2)c(-c2ccccc2)[nH]1)NCc1ccco1 returned MT stabilize HCS 28.
`N#CC1=C(N)NC(SCc2ccccc2)=C(C#N)C12CCCCC2` gave bCat nuc transl 58* and MT stabilize HCS 30*.
For COc1ccc(S(=O)(=O)NCc2ccc(C(=O)NCc3cccnc3)cc2)cc1 the results were bCat nuc transl 0, ROMK primary 0.056 and MT stabilize HCS 3.
For Cc1nc2ccccc2c(=O)n1/N=C/c1ccccc1O the results were bCat nuc transl -1 and ROMK primary -0.036.
Cc1ccc(Nc2nc(=O)c3cccnc3s2)c(Br)c1 was read as bCat nuc transl 0.
O=C(Nc1nc(-c2cc(F)ccc2F)cs1)C1=NN(c2ccccc2)C(=O)CC1 was read as bCat nuc transl 2, ROMK primary 0.26 and MT stabilize HCS 3.
`CCN(CC)S(=O)(=O)c1ccc(/C=C/C(=O)Nc2ccc(N3CCOCC3)cc2)cc1` gave bCat nuc transl 0.
For CCCn1c(SCC(=O)NCc2ccccc2)n[nH]c1=O the results were bCat nuc transl -2, ROMK primary 0.93 and MT stabilize HCS 2.
Screening CCCCOc1ccc(OC(=O)Nc2cc(Cl)ccc2OC)cc1 returned bCat nuc transl 0.
COC(=O)Nc1ccc(S(=O)(=O)N2CCC(C(=O)NC3CCCCC3)CC2)cc1 was read as bCat nuc transl 5, ROMK primary 0.053 and MT stabilize HCS 3.
Screening Cc1nn(C)cc1S(=O)(=O)NC1CCCC1 returned bCat nuc transl -1, ROMK primary 0.025 and MT stabilize HCS 4.
